Assay [1] deals with PC-3. Nature of the assay: Induction of apoptosis in human PC3 cells assessed as increase in cleaved PARP level at 1 to 2 uM after 24 hrs by Western blot method. Type of assay: functional, cell-based. In a few lines:
(§1)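 MV4-11 (1,500,000/well) or PC-3 (300,000/well) grown 12 h, then treated 24 h at 1 and 2 μM, with 5 μM SAHA as reference. RIPA lysis, sonication and centrifugation, BCA normalization. NuPAGE 4–12% Bis-Tris gel in MES, transfer, primary antibodies 1/1000 overnight at 4 °C. Actin as loading control.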
A general note: A western blot detects proteins with antibodies after separation by electrophoresis.

The test system of assay [2] is PC-3. Nature of the assay: Cell cycle arrest in human PC3 cells assessed as accumulation at G2/M phase up to 2 uM after 24 hrs by propidium iodide staining based flow cytometry. Type of assay: functional. On the technique in general: Flow cytometry measures light scatter and fluorescence of single cells or particles in a stream.
The target of assay [3] is T1, Histone deacetylase 1 (Homo sapiens, UniProt Q13547). As to conditions: 0.25 to 2 uM.
T1 sequence (Q13547 whole entry): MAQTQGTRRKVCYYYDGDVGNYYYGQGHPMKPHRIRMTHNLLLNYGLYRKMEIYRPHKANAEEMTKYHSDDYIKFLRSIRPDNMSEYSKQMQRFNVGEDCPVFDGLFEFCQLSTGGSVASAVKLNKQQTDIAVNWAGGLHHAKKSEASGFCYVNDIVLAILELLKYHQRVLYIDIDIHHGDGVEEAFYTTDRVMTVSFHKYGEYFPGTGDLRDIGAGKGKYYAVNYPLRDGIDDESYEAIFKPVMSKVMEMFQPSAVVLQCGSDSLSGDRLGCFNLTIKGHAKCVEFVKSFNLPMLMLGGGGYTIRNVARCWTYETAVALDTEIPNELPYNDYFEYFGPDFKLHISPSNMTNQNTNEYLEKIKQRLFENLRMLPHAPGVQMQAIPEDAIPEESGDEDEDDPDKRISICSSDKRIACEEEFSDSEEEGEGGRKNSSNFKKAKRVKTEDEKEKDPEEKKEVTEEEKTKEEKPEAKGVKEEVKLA
Assay [4] concerns PC-3. Nature of the assay: Antiproliferative activity against human PC3 cells assessed as cell viability at 10 uM after 48 hrs by CellTiter-Blue assay relative to control. Conditions: PC-3, 48 h, read-out: Activity. Format: functional. The gist of the method: (§2)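 MV4-11 and PC-3 cells treated with 10 or 2 μM (or 0 μM) and sampled at 24 and 48 h. Viable cells measured by CellTiter-Blue resorufin fluorescence, read as in the EC50 assay, which is proportional to viable cell number. Representative of n = 2 experiments.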
(The colour change of resazurin is a common sign of viable cells or microbes.)

Assay [5] has as its system MV4-11. Nature of the assay: Downregulation of HDAC6 protein expression in human MV4-11 cells at >= 0.5 uM after 24 hrs by Western blot analysis. Format: functional, cell-based. In a few lines:
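MV4-11 cells treated 24 h at 0.25, 0.5, 1 and 2 μM, with 5 μM SAHA as reference. RIPA lysates normalized by BCA, run on 4–12% Bis-Tris gels, probed with primary antibodies at 1/1000 overnight at 4 °C. HDAC6 and acetylated histones/tubulin detected; actin as loading control. Representative of n = 2.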

In assay [6] the test system is MV4-11. Nature of the assay: Cell cycle arrest in human MV4-11 cells assessed as accumulation at subG1 phase after 24 hrs by propidium iodide staining based flow cytometry. Type of assay: functional.
The target in assay [7] is Histone deacetylase 3 (Homo sapiens) (UniProt O15379). Conditions: 0.25 to 2 uM.
Sequence of Histone deacetylase 3 (Homo sapiens) (O15379 whole entry): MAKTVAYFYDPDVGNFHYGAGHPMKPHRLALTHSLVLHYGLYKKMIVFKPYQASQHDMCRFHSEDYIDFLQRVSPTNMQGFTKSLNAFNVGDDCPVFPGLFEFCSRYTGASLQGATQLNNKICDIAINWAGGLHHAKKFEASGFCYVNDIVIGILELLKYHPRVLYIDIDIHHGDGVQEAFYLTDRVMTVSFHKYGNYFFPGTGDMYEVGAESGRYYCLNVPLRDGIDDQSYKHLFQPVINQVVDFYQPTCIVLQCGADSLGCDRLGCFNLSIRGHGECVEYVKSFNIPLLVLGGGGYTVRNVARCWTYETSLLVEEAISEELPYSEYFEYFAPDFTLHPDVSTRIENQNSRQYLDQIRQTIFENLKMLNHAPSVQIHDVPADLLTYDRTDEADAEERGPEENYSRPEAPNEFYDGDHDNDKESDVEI
In assay [8] the target is T1, Histone deacetylase 1. Conditions: 0.25 to 2 uM. This is another data set of the same source.
For assay [9], the target named is Histone deacetylase 9 (Homo sapiens, UniProt Q9UKV0). Nature of the assay: Inhibition of recombinant human C-terminal His-tagged HDAC9 (604 to 1066 residues) expressed in baculovirus expression system using Boc-Lys(trifluoroacetyl)-AMC as substrate preincubated for 1 hr followed by substrate addition measured after 2 hrs by fluorescence assay. In a few lines: (§3)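 Recombinant HDAC incubated with serial compound dilutions at 30 °C for 1 h. Reaction run 2 h at 30 °C, stopped with developer containing trypsin and TSA. Fluorescence read after 30 min at 360/460 nm. Inhibition relative to control wells; IC50 from variable-slope fit.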
Sequence of Histone deacetylase 9 (Q9UKV0 whole entry, the tested form may be a part): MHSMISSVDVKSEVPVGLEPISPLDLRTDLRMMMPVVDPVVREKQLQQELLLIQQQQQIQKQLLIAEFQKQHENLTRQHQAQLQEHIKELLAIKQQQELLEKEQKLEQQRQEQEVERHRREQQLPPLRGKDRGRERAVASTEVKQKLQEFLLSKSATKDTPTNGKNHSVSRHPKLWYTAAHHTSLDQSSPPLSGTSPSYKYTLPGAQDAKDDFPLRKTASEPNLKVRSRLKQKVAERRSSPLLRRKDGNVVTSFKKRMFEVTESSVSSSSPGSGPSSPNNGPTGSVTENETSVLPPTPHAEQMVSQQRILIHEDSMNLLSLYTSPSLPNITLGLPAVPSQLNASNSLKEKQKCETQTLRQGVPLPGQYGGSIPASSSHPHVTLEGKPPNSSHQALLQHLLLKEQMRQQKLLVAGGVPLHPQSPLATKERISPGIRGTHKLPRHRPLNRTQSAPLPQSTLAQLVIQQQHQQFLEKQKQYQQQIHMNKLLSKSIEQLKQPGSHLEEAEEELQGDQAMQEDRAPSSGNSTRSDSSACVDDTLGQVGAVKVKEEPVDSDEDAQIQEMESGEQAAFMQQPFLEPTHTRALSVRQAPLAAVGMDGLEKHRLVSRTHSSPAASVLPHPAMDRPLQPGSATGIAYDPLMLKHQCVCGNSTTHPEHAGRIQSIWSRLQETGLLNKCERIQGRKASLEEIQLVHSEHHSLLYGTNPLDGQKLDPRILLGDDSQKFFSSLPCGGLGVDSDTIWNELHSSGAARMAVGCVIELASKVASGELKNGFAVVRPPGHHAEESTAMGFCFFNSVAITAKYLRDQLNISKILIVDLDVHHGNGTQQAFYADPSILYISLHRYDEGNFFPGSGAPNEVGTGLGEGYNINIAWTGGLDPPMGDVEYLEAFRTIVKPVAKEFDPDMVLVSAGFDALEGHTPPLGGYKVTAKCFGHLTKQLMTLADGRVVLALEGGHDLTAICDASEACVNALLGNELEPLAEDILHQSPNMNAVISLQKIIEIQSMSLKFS

Assay [10] relates to MV4-11. Nature of the assay: Induction of apoptosis in human MV4-11 cells assessed as increase in cleaved PARP level at 1 to 2 uM after 24 hrs by Western blot method. Type of assay: functional, cell-based. The gist of the method:
as §1

In assay [11] the target is T2, Histone deacetylase 8 (Homo sapiens, UniProt Q9BY41).
T2 sequence (Q9BY41 whole entry): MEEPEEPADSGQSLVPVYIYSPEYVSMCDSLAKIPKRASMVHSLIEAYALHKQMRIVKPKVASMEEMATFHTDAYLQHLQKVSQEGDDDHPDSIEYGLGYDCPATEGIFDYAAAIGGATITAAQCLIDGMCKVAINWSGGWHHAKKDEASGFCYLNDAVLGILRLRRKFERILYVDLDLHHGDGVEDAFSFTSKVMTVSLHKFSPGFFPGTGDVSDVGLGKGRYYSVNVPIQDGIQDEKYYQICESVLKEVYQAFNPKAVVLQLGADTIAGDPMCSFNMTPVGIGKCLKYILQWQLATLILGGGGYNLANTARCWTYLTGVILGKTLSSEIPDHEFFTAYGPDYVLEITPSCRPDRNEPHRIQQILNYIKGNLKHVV
Nature of the assay: Inhibition of full length recombinant human C-terminal His-tagged HDAC8 expressed in baculovirus expression system using Boc-Lys(trifluoroacetyl)-AMC as substrate preincubated for 1 hr followed by substrate addition measured after 2 hrs by fluorescence assay. The gist of the method:
as §3

Assay [12] deals with MV4-11. Nature of the assay: Antiproliferative activity against human MV4-11 cells assessed as cell death at 10 uM after 48 hrs by CellTiter-Blue assay. Type of assay: functional, cell-based. The gist of the method:
as §2

In assay [13] the target is T3, Protein deacetylase HDAC6 (Homo sapiens) (UniProt Q9UBN7).
T3 sequence (whole entry): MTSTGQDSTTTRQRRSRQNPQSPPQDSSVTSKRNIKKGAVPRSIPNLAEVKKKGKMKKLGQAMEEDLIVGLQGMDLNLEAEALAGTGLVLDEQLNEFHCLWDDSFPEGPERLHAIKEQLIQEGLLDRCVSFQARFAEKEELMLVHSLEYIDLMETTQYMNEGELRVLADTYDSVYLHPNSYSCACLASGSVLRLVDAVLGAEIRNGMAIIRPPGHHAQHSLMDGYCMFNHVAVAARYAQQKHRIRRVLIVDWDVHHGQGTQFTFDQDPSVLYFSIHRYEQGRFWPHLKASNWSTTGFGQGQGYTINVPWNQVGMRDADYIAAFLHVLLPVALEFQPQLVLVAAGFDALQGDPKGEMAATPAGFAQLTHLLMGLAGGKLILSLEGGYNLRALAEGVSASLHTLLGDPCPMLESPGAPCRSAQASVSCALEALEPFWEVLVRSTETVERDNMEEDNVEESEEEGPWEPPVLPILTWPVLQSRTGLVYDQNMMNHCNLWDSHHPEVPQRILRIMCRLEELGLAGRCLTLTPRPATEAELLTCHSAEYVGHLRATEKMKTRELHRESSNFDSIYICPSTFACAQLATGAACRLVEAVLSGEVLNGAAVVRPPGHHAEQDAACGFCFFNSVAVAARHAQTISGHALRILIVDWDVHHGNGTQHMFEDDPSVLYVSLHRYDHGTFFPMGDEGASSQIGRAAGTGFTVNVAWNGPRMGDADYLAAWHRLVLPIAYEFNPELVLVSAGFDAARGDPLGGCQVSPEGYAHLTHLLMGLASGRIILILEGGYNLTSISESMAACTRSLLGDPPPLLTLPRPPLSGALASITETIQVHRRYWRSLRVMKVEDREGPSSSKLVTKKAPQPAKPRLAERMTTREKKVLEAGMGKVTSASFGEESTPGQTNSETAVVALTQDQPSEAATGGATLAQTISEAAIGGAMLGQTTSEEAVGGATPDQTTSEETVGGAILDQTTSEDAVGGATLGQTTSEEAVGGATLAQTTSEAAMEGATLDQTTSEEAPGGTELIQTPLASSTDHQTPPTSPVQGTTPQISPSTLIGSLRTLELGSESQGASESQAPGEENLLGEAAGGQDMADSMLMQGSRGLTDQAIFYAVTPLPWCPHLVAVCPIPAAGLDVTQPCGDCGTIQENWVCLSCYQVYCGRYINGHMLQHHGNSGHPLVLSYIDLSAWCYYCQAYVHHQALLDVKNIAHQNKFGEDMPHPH
Nature of the assay: Inhibition of HDAC6 in human PC3 cells assessed as increase in acetylated tubulin level at 1 to 2 uM after 24 hrs by Western blot method. Type of assay: cell-based. The gist of the method:
as §1

Structures are written as SMILES. The source made the active and inactive calls. The rule behind the calls is not given here.

For `CCCNNC(=O)c1ccc(NC(=O)[C@H](Cc2c[nH]c3ccccc23)NC(=O)c2ccc(OC)cc2)cc1`, the outcome in assay [1] was inactive. The outcome in assay [2], in assay [5], in assay [10] and in assay [12] was Active. Further, the inhibition result in assay [3], in assay [7] and in assay [8] was “Active” each time. For the same compound, the viability at 10 µM in assay [4] turned out to be 20%. Besides, the Activity entry in [6] is “Dose-dependent effect”. The IC50 in [9] was greater than 50000 nM; in assay [11] it was 626 nM. In addition, in assay [13], the inhibition result is “inactive”.

What is called IC50 is the point on the concentration scale where inhibition reaches its midpoint.
